Assay results reported in the RNAGym collection of RNA variant scans (doi:10.1101/gad.245936.114).
Fewer inactive variants are shown than the library holds.

B1: tRNA (parent)
chain: CUCUCGGUAGCCAAGUUGGUUUAAGGCGCAAGACUUUAAUUUAUCACUACGAAAUCUUGAGAUCGGGCGUUCGACUCGCCCCCGGGAGAUUUUUUCCUCGAGCAA

Variants of: B1
Experiment: nonsense suppression (GFP-seq) (ratio to wild type); higher = more function; SUP4oc tRNA, yeast GFP reporter sort-seq
Summary of the method: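 Nonsense suppression (GFPSEQ) is the median GFP/RFP ratio of each sorting bin, weighted by the variant's estimated share of cells in that bin and expressed relative to the unmutated parent tRNA. Yeast strains carried genome-integrated variants of an ochre-suppressor tRNA from a library with ~3% random mutations, plus a galactose-driven GFP ochre reporter and RFP, and were grown in raffinose/galactose medium containing 80 mg/L adenine. Cells were sorted into GFP/RFP bins, each bin was Illumina-sequenced (phred ≥30), and variants were kept only with ≥100 reads and ≥30 cells.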

Variant | nonsense suppression
CUCUCGGUAGCCAAGUUGGUUUAAGGCGCAAGACUUUAAUUUAUCACUACGAAAUCUUGAAAUCGGGCGUUUGACUCGCCCCCGGGAGAUUUUUUCCUCGAGCAA [G61A C72U] | 0.0666
CUCUCGGUAGCCAAGUUGGUUUAAGGCGCUAGACUUUAAUUUAUCACUACGAAAUCUUGUGAUCGGGCGUUCGACUCGCCCCCGGGAGAUUUUUUCCUCGAGCAA [A30U A60U] | 0.769
CUCUCGGGAGCCAAGUUGGUUUAAGACGCAAGACUUUAAUUUAUCACUACGAAAUUUUGAGAUGGUGCGUUCGACUCUCCCCCGGGAGUUUUUUUCCUCGAGCAA [U8G G26A C56U C64G G66U G78U A89U] | ≤ 0.026
CUCUCGGUAGCCAAGUUGGUUUAAGGCACAAGACUUUAAUUUAUCACUACGAAAUCUUGGGAUCGGGCGUUCGACUCGCCCCCGGGAGAUUUUUUCCUCGAGCAA [G28A A60G] | 1.07
CUCUCGGUAGCCAAGUUGGUUUAAGGCGCAAGAUUUUAAUUUAUCACUACGAAAUCUUGACAUCGGGCGUUCGACUCGCCCCCGGGAGAUUUUUUCCUCGAGCAA [C34U G61C] | 0.0481
CUCUCGGUAGCCAAGUUGUUUUAAAGCGCAGGACGUUAAUUUAUCACUACGAAAUCUUGAGAUGGGGCGUUCGACUCGCCCCCGGGAGAUUUUUUCCUCGAGCAA [G19U G25A A31G U35G C64G] | ≤ 0.026
CUUUCGGUAGCUAAGUUGGUUUAAGGCGCAAGACUUUAAUUUAUCACUACGAAAUCUUGAGAUCGGGCGUUCGACUCGCCCGCGGGAGAUUUUUUCCUCGAGCAA [C3U C12U C82G] | ≤ 0.026
CUCUCGGUAGCCAAGUUGGUUUAAGGCGCAAGACUUUAAUUUAUCACUACGAAACCUGGAGAUCGGGCGUUCGACUCGCCCCCGGGAGAUUUUUUCCUCGAGCAA [U55C U58G] | ≤ 0.026
CUCUCGGUAGCCAAGUUGGUUUAAGGCGCGAGACUUUAAUUUAUCACUACGAAAUCUUGGGAUCGGGCGUUCGACUCGCCCCCGGGAGAUUUUUUCCUCGAGCAA [A30G A60G] | 0.108
CUCUCGGUAGCCAAGUUGGUUCAAGGCGCAAGACUUUAAUUUAUCACUACGAAAUCUUGCAAUCGGGCGUUCGACUCGCCCCCGGGAGAUUUUUUCCUCGAGCAA [U22C A60C G61A] | 0.176
CUCUCGGUUGCCAAGUUGGUUUAAGGCGCAAGACUUUAAUUUAUCACUACGAAAUCUUGAGAUCGGGCGUUCGACUCACCCCCGGGAGAUUUUUUCCUCGAGCAA [A9U G78A] | 0.0365
CUCUCGGUAGCCAAGUUGGUUUACGGCGCAAGACUUUAAUUUAUCACUACGAAAUCUUGAGAUCGGGCGUUCGACUCACCCCCGGGAGAUUUUUUCCUCGAGCAA [A24C G78A] | 0.112
CUCUCGGUAGCCAAGUUGGUUUAAGGCGCAAGACUUUAAUUUAUCACUACGAAAUCUUGAGACCGGGCGUUCAACUCGCCCCCGGGAGAUUUUUUCCUCGAGCAA [U63C G73A] | 0.11
CUCUCGGUAUCCAAGUUGGUUUAAGGCGCAAGACUUUAAUUUAUCACUACGAAAUCUUGAGAUCGGGCGUUCGACUCGCCCCCGCGAGAUUUUUUCCUCGAGCAA [G10U G85C] | ≤ 0.026
CUCUCGGUAGCCAAGUUGGUUUAAGGCGCAAGACUUUAAUUUAUCACUACGAAAUCUUGAGAUCGAACGUUCGACUCGCCCCCGGCAGAUUUUUUCCUCGAGCAA [G66A G67A G86C] | ≤ 0.026
CUCUCGGUAGCCAAUUUGGUUUAAGGCGCAAGACUUUAAUUUAUCACUACGAAAUCUUGAGAUCGGGCGGUCGACUCGCCCCCGGGAGAUUUUUUCCUCGAGCAA [G15U U70G] | ≤ 0.026
CUCUCGGUAGCCAAGUUGGUUUAAUGCGCAAGACUUUAAUUUAUCACUACGAAAUCUUGCGAUCGGGCGUUCGACUCGCCCCCGGGAGAUUUUUUCCUCGAGCAA [G25U A60C] | ≤ 0.026
CUCUCGGUAGCCAAGUUGGUUUAAGGCACAAGACUUUAAUUUAUCACUACGAAAUCUUGAGAUCGGGCGUUCGACUCGCCCCCAGCAGAUUUUUUCCUCGAGCAA [G28A G84A G86C] | ≤ 0.026
CUCUCGGUAGCCAAGUUGGUUUAAGGCGCAAGACUUUAAUUUAUCACUACGAAAUCUUGAGAUCGGGCGUUCGACUCGCUCCCAGGAGAUUUUUUCCUCGAGCAA [C80U G84A] | 0.125
CUCUUGGUAGCGGAGUUGGUUUAAGGCGAAAGACUUUAAUUUAUCACUACGAAAUCUUGAGAUCGGGCGUUCGACUCGCCCCCGGGAGAUUUUUUCCUCGAGCAA [C5U C12G A13G C29A] | ≤ 0.026
CUCUCGGUAGCCAAGUUGGUUUAAGGCGCAAGACUUUAAUUUAUCACUACGAACUCUUGAGAUCGGGCGUUCGACGCGCCCCCGGGAGGUUUUUUCCUCGAGCAA [A54C U76G A89G] | ≤ 0.026
CUCUCGGUAGCCAAGUUGGUUUAAGGCGCGAGACUUUAAUUUAUCACUACGAAAUCUUGAGAUCGGGCGUUCGCCUCGCCCCCGGGAGAUUUUUUCCUCGAGCAA [A30G A74C] | 0.0554
CUCUCGGUAGCCAAGUUGGUUUAAGGCGCAAGACUUUAAUUUAUCACUACGAAAUCUCGAGAUCGGGCGUUCGACUCGCCCCCGGGAGCUUUUUUCCUCGAGCAA [U58C A89C] | ≤ 0.026
CUUUCGGUAGCCAAGUUGGUUUAAGGCGCAAGACUUUAAUUUAUCACUACGAAAUCUUGUGAUCGGGCGUUCGACUCGCCCCCGGGAGAUUUUUUCCUCGAGCAA [C3U A60U] | 0.55
CUCUCGGUAGCCAAGUUGGGUUAAGGCGCAAGACUUUAAUUUAUCACUACGAAAUCUUGAGAACGGGCGUUCGACUCGCCCCCGGGAGAUUUUUUCCUCGAGCAA [U20G U63A] | 1.06
CUCUCGGUAGCCAACUUGGUUUAAGGCGCAAGACUUUAAUUUAUCACUACGAAAUAUUGAGAUCGGGCGUUCGACUCGCCCCCGGGAGAUUUUUUCCUCGAGCAA [G15C C56A] | ≤ 0.026
CUCUCGGUAGCCAAGUUGGUUGAAGGCGCAAGACUUUAAUUUAUCACUACGAAAUCUUGAGAUCGGGCGUUCGACUCGCCCCCGUGAGAUUUUUUCCUCGAGCAA [U22G G85U] | 0.796

Variant | nonsense suppression
CUGUCGGUAGCCAAGUUGGUUUAAGGCGCAAGACUUUAAUUUAUCACUACGAAAUCUUGAGAUCGGGCGUUCGACUCGCCCCCUGGAGAUUUUUUCCUCGAGCAA [C3G G84U] | ≤ 0.026
CUCUCGGUAGCCAAGUUGGUUUAUGGCGCAAGACUUUAAUUUAUCACUACGAAAUCUUGAGAUCGGGCGUUCGACUCGCCCCCGAGAGAUUUUUUCCUCGAGCAA [A24U G85A] | 0.327
CUCUCGGUAGCCAAGUUGGUUUAAGGCGCAAGAGUUUAAUUUAUCACUACGAAAUCUUGAGAUUGGGCGUUCGACUCGCCCCCGGGAGAUUUUUUCCUCGAGCAA [C34G C64U] | ≤ 0.026
CUCUCGGUAGCCAAGUUGGUUUAAGGCGCAAGACUUUAAUUUAUCACUACGAAAUCUUGAGAGCGGGCGUUCGACUCUCCCCCGGGAGAUUUUUUCCUCGAGCAA [U63G G78U] | 0.0445
CUCUCGGUAGCCAAUUAGGUUUAAGGCGCAAGACUUUAAUUUAUCACUACGAAACCUUGAGAUCGGGCGUUCGACUCGCCCCCGGGAGAUUUUUUCCUCGAGCAA [G15U U17A U55C] | ≤ 0.026
CUCUCGGUAGCCAAGUUGGUUUAAGGCGCAAGACUUUAAUUUAUCACUACGAAAUCUUGAGAUCGGGCGCUCGAUUCGCCCCCGGGAGAUUUUUUCCUCGAGCAA [U70C C75U] | ≤ 0.026
CUCUCGGUAGCCAAGUUGGUUUAAGGCGCAAGACUUUAAUUUAUCACUACGAAAUCUUGAGAUCGGGCGUUCGACUCGCCCCCGUGAGAUUUUUUCCUCGAGCAA [G85U] | 1.12
CUCUCGGUAGCCCAGUUGGUUUAAGGCGCAAGACUUUAAUUUAUCACUACGAAAUCUUGAUAUCGGGUGUUCGACUCGCCCCCGGGAGAUUUUUUCCUCGAGCAA [A13C G61U C68U] | 0.414
CUCCCGGUAGCCAAGUUGGUUUAAGGCGCAAGACUUUAAUUUAUCACUACGAAAUCUGGAGAUCGGGCGUUCGCCUCGCCCCCGGGAGAUUUUUUCCUCGAGCAA [U4C U58G A74C] | ≤ 0.026
CUUUCGGUAGCCAAGUUGGUUUAAGGCGCAAGACUUUAAUUUAUCACUACGAAAUCUUGAGAUCGGGCGUUCGACUCGCCUCCGGGAGAUUUUUUCCUCGAGCAA [C3U C81U] | 0.0941
CUCUCGGUAGGCAAGUUGGUUUAAGGCGCAAGACUUUAAUUUAUCACUACGAAAUCUUAAGAUAGGGCGUUCGACUCGCCCCCGGGAGAUUUUUUCCUCGAGCAA [C11G G59A C64A] | ≤ 0.026
CUCCCGGUGGCCAAGUUGGUUUAAGGCGCAAGACUUUAAUUUAUCACUACGAAAUCUUGAGAUCGGGCGUUCGACUCGCCCCCGGGAGAUUUUUUCCUCGAGCAA [U4C A9G] | 0.391
CUCUCGGUAGCCAAAUUGGUUUAAGGCGCAGGACUUUAAUUUAUCACUACGAAAUCUUGAGAUCGGGCGUUCGACUCGCCCCCGGGAGAUUUUUUCCUCGAGCAA [G15A A31G] | 0.0274
CUCUCGGUAGCCAAGUUGGAUUAAGGCGCAAGACUUUAAUUUAUCACUACGAAAUCAUGAGAUCGGGCGUUCGACUCGCCCCCGGGAGAUUUUUUCCUCGAGCAA [U20A U57A] | ≤ 0.026
CUCUCGGUAGCCAAGUUGGUUUAAGGCGCAAGACUUUAAUUUAUCACUACGAAAUCUUGAGAUCGGGCGAUCGACUCGCGCCCGGGAGAUUUUUUCCUCGAGCAA [U70A C80G] | ≤ 0.026
CUCUCGGUAGCCCAGUUGGUUUAAGGCGCAAGACUUUAAUUUAUCACUACGAAAUCUUGAGAUUGGGCGUUCGACUCGCCCCCGGGAGAUUUUUUCCUCGAGCAA [A13C C64U] | 0.0428
CUCUCGUUAGCCAAGUUGGUGUUAGGCGCAAGACUUUAAUUUAUCACUACGAAAUCUUGAGAUCGGGCGUUCGACUCGGCCCCGGGAGAUUUUUUCCUCGAGCAA [G7U U21G A23U C79G] | ≤ 0.026
CUCUCGGUAGCCAAUUUGGUUUAAGGCGCAAGACUUUAAUUUAUCACUACGAAAACUUGAGAUCGGGCGUUCGACUCGCCCCCGGGAGAUUUUUUCCUCGAGCAA [G15U U55A] | ≤ 0.026
CUCUCGGUAGCCAAGUUGGUUAAAGGCGCGAGACUUUAAUUUAUCACUACGAAAUCUUGAGAUCGGGCGUUCGACUCGCCCCCGGGAGAUUUUUUCCUCGAGCAA [U22A A30G] | 0.677
CUCUCGGUAGCCAAGUUGGUUUAAGGCGCAAGACUUUAAUUUAUCACUACGAAAUCUUGCGAUCGGGCGUUCGACUCGCCCCCGGGAGAUUUUUUCCUCGAGCAA [A60C] | 0.489
CUCUCGGUUGCCAAGUUGGUUUACGGCGCAAGACUUUAAUUUAUCACUACGAAAUCUUGAGAUCGCGCGUUCGACUCGCCCCUGAGAGAUUUUUUCCUCGAGCAA [A9U A24C G66C C83U G85A] | ≤ 0.026
UUCUCGGUAGCCAAGUCGGUUUAAGGCGCAAGACUUUAAUUUAUCACUACGAAAUCUUGAGAUCGGGCGUUCGACUCGCCGCCGGGAGAUUUUUUCCUCGAGCAA [C1U U17C C81G] | ≤ 0.026
CUCUCGGUUGCCAAGUCGGUUUAAGGCGCAAGACUUUAAUUUAUCACUACGAAAUCUUGAGAUCGGGCGUUCGACUCGCCCCCGGGAGAUUUUUUCCUCGAGCAA [A9U U17C] | 0.128
UUCUCGGUAGCCAAGUUAGUUUAAGGCGCAAGACUUUAAUUUAUCACUACGAAAUCUUGAGAUCGGGCGUUCGACUCGCCCCCGGGAGAUUUUUUCCUCGAGCAA [C1U G18A] | ≤ 0.026
CGCUCCGUAGCCAAGUUAGUUUAAGGCGCAAGACUUUAAUUUAUCACUACGAAAUCUUGAGAUCGGCCGUUCGACUCGCCCCCGGAGGAUUUUUUCCUCGAGCAA [U2G G6C G18A G67C G86A A87G] | ≤ 0.026
CUCUCGGUAGCCAAGUUGGUUUAAGGCGCAAGACUUUAAUUUAUCACUACGAAAUCUGGAGAUCGCGCGUUCGACUCGCGCCCGGGAGAUUUUUUCCUCGAGCAA [U58G G66C C80G] | 0.0324
CUCUCGAUAGCCAAGUUGGUUUAAGGCGCAAGACUUUAAUUUAUCACUACGAAAACUUGAGAUCGGGCGUUCGACUCGCCCCCGGGAGAUUUUUUCCUCGAGCAA [G7A U55A] | ≤ 0.026
